Assays:
Assay type in all cases: functional
Mus musculus [1] = species: Mus musculus; assay: Ability to antagonize p-chloroamphetamine-induced depletion of brain serotonin in mouse
Method in brief: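 Male albino mice (16–20 g), groups of five; compound given ip as aqueous solution, then 1 h later p-chloroamphetamine HCl 20.6 mg/kg ip. Decapitation 6 h after that; whole brains frozen on dry ice, stored at -15 °C, serotonin measured by HPLC with electrochemical detection. ED50 from dose-response.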

Mus musculus [2] = species: Mus musculus; assay: Antagonistic activity against acetic acid induced abdominal constriction (writhing) in mice; details: Abdomen
Method in brief: (§1)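 Male CF-1 mice (~20 g), fasted overnight, five per point, each used once. Drug given sc in distilled water, 10 mL/kg, 20 min before 0.6% acetic acid ip (10 mL/kg). Writhes counted for 10 min starting 5 min after acid. Percent inhibition versus same-day controls; ED50 by probit least-squares of log dose.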

Mus musculus [3] = assay: Antagonistic activity against acetic acid induced abdominal constriction (writhing) in mice, when administered in combination with 0.2 mg/kg of morphine; details: Abdomen; method in brief: as §1
Mus musculus [4] = species: Mus musculus; assay: Inhibition of serotonin uptake carrier in mice
Rattus norvegicus = species: Rattus norvegicus; assay: Ability to antagonize saccharin-induced drinking (palatability-induced ingestion) in rats
Method in brief: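 Long-Evans hooded male rats (400–600 g, n=24), individually housed, given 2 h weekday access to 0.01 M sodium saccharin; water and chow free except 0.5 h before and during access. Drug ip, 1 mL/kg, 0.5 h before access. Intake expressed as ratio to nearest noninjection (Thursday) control, normalized to distilled-water group = 100%; mean of four to six rats; ED50 with 95% confidence limits.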

| SMILES | ED50 (Mus musculus [1]) | ED50 (Mus musculus [2]) | ED50 (Mus musculus [3]) | Ki (Mus musculus [4]) | ED50 (Rattus norvegicus) |
| --- | --- | --- | --- | --- | --- |
| CNCC[C@H](Oc1ccc(C(F)(F)F)cc1)c1ccccc1 | 2.1 mg/kg | 25.7 mg/kg | 5.7 mg/kg | 33 nM | 4.9 mg/kg |
| CNCC[C@@H](Oc1ccc(C(F)(F)F)cc1)c1ccccc1 [R-FLUOXETINE] | 1.2 mg/kg | 15.3 mg/kg | 3.6 mg/kg | 21 nM | 6.1 mg/kg |

Source: ChEMBL document CHEMBL1124157, “Absolute configurations and pharmacological activities of the optical isomers of fluoxetine, a selective serotonin-uptake inhibitor” (J Med Chem, 1988)
